Source: PMC3328361 (The Journal of Experimental Medicine, 2012)

Assays:
[1] = Time-dependent degradation of ONOO^− monitored by UV-visible spectroscopy; assay type: biochemical; conditions: Cu^II(atsm) at 10 µM; ONOO^− in high pH solution (alone 53 ± 3 min)
α-synuclein [2] = molecular target: T1, α-synuclein (Homo sapiens, UniProt P37840); test: 2D [1H,15N] HSQC NMR titration of 15N-labeled α-synuclein; assay type: binding; conditions: increasing concentrations titrated in
α-synuclein [3] = molecular target: T1, α-synuclein; test: α-Synuclein amyloid fibril formation; assay type: biochemical; conditions: unpublished data
[4] = test system: differentiated SH-SY5Y cells; test: MTS cell viability, SIN-1–induced toxicity; assay type: cell-based, human; conditions: added to cell culture 5 min after SIN-1; unpublished data
[5] = test system: differentiated SH-SY5Y cells; test: 3-NT levels in cell media by ELISA after SIN-1; assay type: cell-based, human; conditions: 40 µM pretreatment before SIN-1
Summary of the method: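 Human SH-SY5Y cells were differentiated with 10 µM retinoic acid in 1.5% FCS medium for 3 d, then given fresh medium for another 3 d. Cells were preincubated with test compound (10, 20, 40 µM) for 5 min, then exposed to 3 mM SIN-1 for 90 min. Media were coated in pH 9.6 carbonate buffer for ELISA at 22°C: rabbit […] 1:2000, HRP secondary, TMB, A450.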

[6] = Rat pharmacokinetic study; assay type: in vivo, Sprague Dawley rats
Summary of the method: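 Fasted male Sprague Dawley rats (6–8 wk, ~280 g) received 20 mg/kg by oral gavage as a 6 mg/ml suspension (n = 3). Another group (n = 3) got 5 mg/kg by i.v. jugular-cannula infusion at 0.05 ml/min, as a 3 mg/ml solution in 20% DMSO/80% propylene glycol. Serial blood was taken to 24 h; plasma was acetonitrile-precipitated and analysed by LC-MS.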

[7] = Mouse pharmacokinetic and brain uptake study; assay type: in vivo, C57BL/6 mice
Summary of the method: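 Male C57BL/6 mice, 11 wk old, got a single 30 mg/kg oral gavage dose (7.5 mg/ml suspension in standard suspension vehicle). Plasma and brain were sampled at time points up to 24 h, n = 3 per point, under pentobarbitone anaesthesia. Samples were acetonitrile-precipitated and quantified against matrix-matched standards. Quantitation limits: 5 ng/ml plasma, 10 ng/g brain. Brain/plasma ratio taken from AUC0-6h.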

[8] = test system: MPTP-lesioned C57BL/6 mice; test: Stereological SNpc neuron counts, MPTP-lesioned wild-type mice; assay type: in vivo; conditions: for increase in number of SNpc neurons vs vehicle-treated MPTP-lesioned mice: started 1 d after lesion, 20 d
[9] = test system: 6-OHDA-lesioned C57BL/6 mice; test: Stereological SNpc neuron counts, 6-OHDA-lesioned mice; assay type: in vivo; conditions: 30 mg/kg, started 3 d after 6-OHDA lesion, 20 d
Summary of the method: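 6-OHDA lesion in the right substantia nigra of 2-mo-old C57BL/6 mice; dosing started 3 d post-lesion. Mice were perfused with cold PBS. The right hemisphere was fixed overnight in 4% paraformaldehyde in 0.1 M phosphate buffer at 4°C. Nissl-stained SNpc neurons were counted stereologically with an unbiased 45 µm × 35 µm counting frame.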

[10] = test system: hA53T α-synuclein tg mice; test: Stereological nigral cell counts, hA53T α-synuclein tg mice; assay type: in vivo; conditions: 30 mg/kg, 20 d
Summary of the method: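 hA53T α-synuclein tg mice and C57BL/6 x C3H background controls, 7 mo old, equal sexes, received 30 mg/kg test compound or suspension vehicle by oral gavage for 20 d. The right hemisphere of PBS-perfused brains was fixed overnight in 4% paraformaldehyde at 4°C. Nissl-stained nigral neurons were counted stereologically using a 45 µm × 35 µm unbiased counting frame.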

[11] = test system: hA53T tg mice lesioned with MPTP; test: Stereological SNpc neuron counts, MPTP-lesioned hA53T tg mice; assay type: in vivo; conditions: 30 mg/kg
Summary of the method: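 MPTP was given i.p. as four 10 mg/kg doses at 2-h intervals. Groups: 4-mo-old female C57BL/6 mice and 7-mo-old hA53T α-synuclein tg mice, equal sexes. From 1 d post-lesion, mice got 15 or 30 mg/kg test compound or suspension vehicle by oral gavage for […]; saline sham-lesioned controls got vehicle. Perfused brains, right hemisphere fixed in 4% paraformaldehyde; Nissl-stained SNpc counted stereologically (45 × 35 µm frame).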

[12] = test system: MPTP-lesioned C57BL/6 mice; test: Pole test, MPTP-lesioned wild-type mice; assay type: in vivo
Summary of the method: (§1)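 Oral gavage of 15 or 30 mg/kg test compound or suspension vehicle began 1 d post-lesion. Saline sham-lesioned controls received vehicle. Pole test (Tturn, Ttotal) was run after 19 d of treatment.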

[13] = test system: hA53T α-synuclein tg mice; test: Pole test, hA53T α-synuclein tg mice; assay type: in vivo; conditions: 30 mg/kg
[14] = test system: hA53T tg mice lesioned with MPTP; test: Pole test, MPTP-lesioned hA53T tg mice; assay type: in vivo
Summary of the method: as §1

[15] = test system: 6-OHDA-lesioned C57BL/6 mice; test: Amphetamine-induced rotation, 6-OHDA model; assay type: in vivo; conditions: 30 mg/kg, 6-OHDA-lesioned mice
Summary of the method: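 Partial 6-OHDA lesion: 2 µl injected into the right substantia nigra of 2-mo-old C57BL/6 mice, 3.0 mm AP, 1.1 mm lateral, 4.7 mm DV from bregma. Amphetamine-induced rotation was tested 3 d post-lesion, before dosing, to confirm lesion size. Mice were randomised to test compound or vehicle for 18 d, then rotation was retested.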

TH = TH levels in SNpc of MPTP-lesioned mice; assay type: in vivo
Summary of the method: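 MPTP lesion: four i.p. doses of 10 mg/kg at 2-h intervals; 15 or 30 mg/kg oral gavage from the next day. For TH immunostaining, 30 µm coronal SNpc sections were post-fixed in 4% PFA and boiled in citrate buffer (pH 6.0). They were blocked with normal goat serum and incubated overnight at room temperature with rabbit anti-TH 1:3000, then HRP secondary for 2 h and DAB. Western blots were normalised to GAPDH or β-actin.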

MPTP-lesioned mice = test: Dopamine measurement of mouse striatum; assay type: in vivo; conditions: 30 mg/kg
Summary of the method: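 MPTP lesion: four i.p. doses of 10 mg/kg at 2-h intervals. Starting the next day, mice received 30 mg/kg test compound or suspension vehicle by oral gavage. Right striatum was homogenised by pulse sonication in 0.4 M perchloric acid with 0.15% sodium metabisulfite and 0.05% EDTA disodium salt for dopamine measurement.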

VMAT2 [16] = test: VMAT2 levels in MPTP-lesioned mice; assay type: in vivo; conditions: for increase in VMAT2 levels: 3–4-mo-old MPTP-lesioned mice
Summary of the method: (§2)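 MPTP lesion: four i.p. doses of 10 mg/kg at 2-h intervals. Test compound (15 or 30 mg/kg) or vehicle was given by oral gavage from the next day for 21 d. Brain homogenate (~20 µg) was reduced, heated to 90°C for 5 min, run on 10% SDS-PAGE and blotted to nitrocellulose. Densitometry was normalised to GAPDH or β-actin and expressed as percentage of vehicle.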

VMAT2 [17] = test: VMAT2 microPET imaging with 18F-AV133, MPTP-lesioned 18-mo-old mice; assay type: in vivo; conditions: 18 mo MPTP-lesioned mice, 30 mg/kg
Summary of the method: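 Female B6C3H x HeJ mice, 18 mo old, had baseline VMAT2 microPET: 500 µCi 18F-AV-133 by tail vein, imaged for 30 min. They were then lesioned with 4 × 10 mg/kg MPTP. Treatment at 30 mg/kg or vehicle began the following day and ran 21 d, after which microPET imaging was repeated.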

α-synuclein [18] = test: α-Synuclein levels in SNpc, MPTP-lesioned wild-type mice; assay type: in vivo
Summary of the method: as §2

α-synuclein [19] = test: α-Synuclein levels in SNpc, MPTP-lesioned hA53T α-synuclein tg mice; assay type: in vivo
Summary of the method: as §2

α-synuclein [20] = test: α-Synuclein levels, hA53T α-synuclein tg mice not MPTP-lesioned; assay type: in vivo; conditions: unpublished data
SNCA = SNCA gene expression by qPCR, MPTP-lesioned WT mice; assay type: in vivo
[21] = test system: hA53T α-synuclein tg mice; test: Novel object recognition; assay type: in vivo; conditions: 30 mg/kg for 20 d
Summary of the method: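 hA53T α-synuclein tg mice, 7 mo old, equal sexes, received 30 mg/kg test compound or vehicle by oral gavage for 20 d. Novel object test with Lego blocks: 10-min training with two objects, 1-h delay, then one familiar object replaced by a novel 1.5 × 1.5 × 2.0 cm object. Index = time with novel object / time with familiar object.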

[22] = test system: hA53T α-synuclein tg mice; test: Y-maze test, hA53T tg mice; assay type: in vivo; conditions: 30 mg/kg, vehicle-treated 30%
synaptophysin = test: Synaptophysin levels in striatum of hA53T tg mice; assay type: in vivo; conditions: 30 mg/kg
Summary of the method: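 hA53T tg mice, 7 mo old, were given 30 mg/kg or vehicle by oral gavage for 20 d. Striatal homogenate (~20 µg) was reduced with β-mercaptoethanol, heated to 90°C for 5 min, run on 10% SDS-PAGE and blotted to nitrocellulose. Synaptophysin densitometry was normalised to GAPDH or β-actin and expressed as percentage of vehicle.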

[23] = Overt toxicity observation in animal studies; assay type: in vivo; conditions: studies of this paper and a longer term 12-mo trial in wild-type animals
[24] = test system: low copy mice overexpressing human G93A SOD1; conditions: ref Soon et al., 2011, cited from earlier work
[25] = single oral 20 mg/kg, male Sprague Dawley rats
[26] = single oral 30 mg/kg, C57BL/6 mice

Question: What does the source list for CN=C([S-])N/N=C(C)/C(C)=N/NC([S-])=NC.[Cu+2] [Cu^II(atsm), copper(II)diacetylbis(N(4)-methylthiosemicarbazonato)]?
Answer: ONOO^− half-life [1]: ~0.193 ± 0.0083 h; direct interaction between α-synuclein and compound (HSQC spectra) (α-synuclein [2]): no direct interaction; inhibition of formation of α-synuclein fibrils (α-synuclein [3]): did not inhibit the formation of α-synuclein fibrils; protective effect in posttreatment paradigm [4]: no protective effect was observed; reduction in nitrotyrosine (3-NT) levels [5]: 51%; apparent oral bioavailability ([6]; oral 20 mg/kg vs intravenous 5 mg/kg, rats): 53 ± 5%; Tmax [6, 25]: 10 h; elimination half-life [6, 25]: 3.1 ± 0.4 h; Cmax ([6]; single oral 20 mg/kg, male Sprague Dawley rats, plasma): 0.4881 ± 0.067 µg/mL; maximum concentration of the compound in the brain ([7]; based on Cmax levels, oral 30 mg/kg mice): ~0.6 µM; brain Cmax [7, 26]: 0.198 ± 0.061 µg/mL; brain Tmax [7, 26]: 2 h; brain/plasma ratio (AUC0-6h) [7, 26]: 0.32; plasma Cmax [7, 26]: 0.591 ± 0.203 µg/mL; plasma Tmax [7, 26]: 1 h; apparent elimination half-life ([7]; single oral 30 mg/kg, C57BL/6 mice, plasma): ~3.3 h; increase in number of SNpc neurons vs vehicle-treated MPTP-lesioned mice ([8]; 15 mg/kg oral gavage): 43%; increase in number of SNpc neurons vs vehicle-treated MPTP-lesioned mice ([8]; 30 mg/kg oral gavage): 61%; effect on cell numbers of nonlesioned wild-type mice ([8]; nonlesioned wild-type mice): no effect; increase in number of SNpc dopaminergic neurons [9]: 26%; increase in total nigral cells [10]: 14%; increase of SNpc neurons [11]: 15%; decrease of Tturn and Ttotal times ([12]; 15 mg/kg): did not reach statistical significance; faster Ttotal (pole test) vs MPTP-lesioned vehicle ([12]; 30 mg/kg): 2.2 s; faster Tturn (pole test) vs MPTP-lesioned vehicle ([12]; 30 mg/kg): 1.5 s; effect on motor performance of nonlesioned wild-type mice ([12]; nonlesioned wild-type mice): no effect; improvement in Ttotal times [13]: not statistically significant; Tturn (pole test) ([13]; vehicle 3.9 ± 0.5 s): 1.1 ± 0.3 s; improvement in Ttotal [14]: 37%; improvement in Tturn [14]: 49%; Tturn (pole test) ([14]; vehicle 2.4 ± 0.4 s): 1.2 ± 0.1 s; Ttotal (pole test) ([14]; vehicle 6.1 ± 0.8 s): 3.9 ± 0.2 s; reduction in amphetamine-induced rotational behavior vs controls [15]: 45%; TH mRNA transcript levels (qPCR, SNpc) (TH): rescued; increase in TH levels (Western blot) (TH; 15 mg/kg): 42%; increase in TH levels (Western blot) (TH; 30 mg/kg): 45%; immunostaining of TH in SNpc (TH; either 15 or 30 mg/kg): increased immunostaining; increase in dopamine levels vs untreated MPTP-lesioned animals (MPTP-lesioned mice): 122%; increase in VMAT2 levels (VMAT2 [16]; 15 mg/kg): 13%; increase in VMAT2 levels (VMAT2 [16]; 30 mg/kg): 12%; VMAT2 transcripts (qPCR, SNpc) (VMAT2 [16]; MPTP-lesioned animals): levels were restored to those similar to the wild-type animals; increase in VMAT2 protein levels in striatum (Western blot) (VMAT2 [16]; older (18 mo) MPTP-lesioned mice): 60%; increase in 18F-AV133 ligand binding vs vehicle control lesioned mice (VMAT2 [17]): 142%; α-synuclein dimers, % of control-treated (α-synuclein [18]): 76%; α-synuclein monomer levels (α-synuclein [18]): no changes; reduction in α-synuclein monomer levels (α-synuclein [19]; MPTP-lesioned hA53T tg mice): 12%; α-synuclein dimers, % of control-treated (α-synuclein [19]; MPTP-lesioned hA53T α-synuclein tg mice): 83%; α-synuclein levels vs vehicle treatment (α-synuclein [20]): did not lead to any significant differences; SNCA gene regulation (qPCR) (SNCA): recovered to levels of unlesioned WT mice; increase in interactions with the novel object vs vehicle-treated mice [21]: 73%; mean novel arm entries (Y-maze) [22]: 42%; increase in synaptophysin levels vs vehicle-treated tg mice (synaptophysin): 31%; overt toxicity [23]: No overt toxicity; motor phenotype in ALS tg mouse model ([24]; pre- and postsymptomatic treatment regimes): successful in rescuing the motor phenotype; survival in ALS tg mouse model [24]: increased survival rates
